The values below come from ChEMBL document CHEMBL1821590, “Novel dihydropyrimidines and its pyrazole derivatives: synthesis and pharmacological screening” (Eur J Med Chem, 2011).

≈ marks a conversion by molar mass, not a printed value.

What all share (type): functional
A short description of test [1]: Antioxidant activity assessed as nitric oxide radical scavenging activity after 150 mins. The method in brief:
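10 mM sodium nitroprusside (4 mL), PBS pH 7.4 (1 mL) and sample or ascorbic acid in DMSO (1 mL, 12.5–100 µg/mL), incubated 150 min at 25 °C. Nitrite detected with sulphanilic acid (5 min) then naphthylethylenediamine (30 min, diffused light). Read at […]. Triplicate. % inhibition = [1 − (Vt/Vc)] × 100. IC50 derived from it.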

Test [2] is described as follows: Antioxidant activity assessed as hydrogen peroxide scavenging activity after 10 mins. The method in brief:
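H2O2 (20 mM) in PBS pH 7.4. 1 mL of sample or ascorbic acid in methanol (12.5–100 µg/mL) added to 2 mL H2O2 solution. A230 read after 10 min. % inhibition = [1 − (Vt/Vc)] × 100. Triplicate, averaged. IC50 derived from % inhibition across concentrations.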

The nature of test [3]: Antioxidant activity assessed as inhibition of lipid peroxidation using egg lecithin liposomes incubated for 1 hr. In short, it runs like this: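 Egg lecithin (3 mg/mL, phosphate buffer pH 7.4) sonicated 10 min to form liposomes. Sample or ascorbic acid (12.5–100 µg/mL) added. Peroxidation induced with FeCl3 and L-ascorbic acid, 1 h at 37 °C. Stopped with HCl/TCA/TBA/BHA, boiled 15 min, centrifuged, supernatant read at 532 nm. Triplicate. % inhibition vs control. IC50 derived.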

Test [4] is described as follows: Antioxidant activity assessed as potassium ferricyanide ion reducing power after 20 mins. The method in brief:
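Oyaizu method. Samples or ascorbic acid in DMF (12.5–100 µg/mL) mixed with 0.2 M phosphate buffer pH 6.6 and 1% potassium ferricyanide, 20 min at 50 °C. 10% TCA added, centrifuged. Supernatant mixed with water and 0.1% FeCl3, read at 700 nm. % = [(Vt/Vc) − 1] × 100. IC50 derived.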

Test [5] is described as follows: Antiinflammatory activity assessed as inhibition of albumin denaturation at 100 ug/ml by UV-visible spectrophotometry. The method in brief: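 Compounds dissolved in minimal DMF, diluted in PBS pH 7.4 (final DMF <2.5%). 1 mL test solution (100 µg/mL) plus 1 mL 1% albumin in PBS, 15 min at 27 ± 1 °C, then heated 10 min at 60 ± 1 °C. After cooling, turbidity read at 660 nm. % inhibition = [(Vt/Vc) − 1] × 100 against a no-drug control. Triplicate, averaged. Diclofenac standard.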

For test [6], the system named is Metaphire posthuma. The test is described as follows: Anthelmintic activity against Pheretima posthuma assessed as time taken for complete parasite paralysis at 0.1% w/v. The method in brief: (§1)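 Earthworms (Pheretima posthuma) exposed to test solutions at 0.1, 0.2 and 0.5% w/v; time in minutes to complete paralysis (worms motionless) recorded. Albendazole as standard. Mean of three determinations ± S.D.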

For test [7], the system named is Metaphire posthuma. Description: Anthelmintic activity against Pheretima posthuma assessed as time taken for complete parasite paralysis at 0.2% w/v. In short, it runs like this:
as §1

In test [8] the test system is Metaphire posthuma. Description: Anthelmintic activity against Pheretima posthuma assessed as time taken for complete parasite paralysis at 0.5% w/v. In short, it runs like this: as §1
Test [9] relates to Metaphire posthuma. Description: Anthelmintic activity against Pheretima posthuma assessed as time taken for parasite death at 0.1% w/v. The method in brief:
(§2)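 Earthworms (Pheretima posthuma, spelled Perituma posthuma in text) exposed to test compounds at 0.1, 0.2 and 0.5% w/v. Albendazole served as standard, with an untreated control. Paralysis was recorded as the time until worms became motionless, then time to death was recorded, in minutes. Each value is the mean of three determinations with S.D.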

Test [10] has as its system Metaphire posthuma. Description: Anthelmintic activity against Pheretima posthuma assessed as time taken for parasite death at 0.2% w/v. The method in brief:
as §2

For test [11], the system named is Metaphire posthuma. The test is described as follows: Anthelmintic activity against Pheretima posthuma assessed as time taken for parasite death at 0.5% w/v. The method in brief:
as §2

In test [12] the test system is Bacillus subtilis. The test is described as follows: Antimicrobial activity against Bacillus subtilis at 25 ug/ml by agar plate diffusion technique. As to conditions: read-out: IZ. The method in brief:
(§3)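 Agar plate diffusion against E. coli, P. aeruginosa, S. aureus and B. subtilis, with compounds at 25, 50 and 100 µg/mL. Streptomycin as standard.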

Test [13] has as its system Bacillus subtilis. The test is described as follows: Antimicrobial activity against Bacillus subtilis at 50 ug/ml by agar plate diffusion technique. The note with it: read-out: IZ. In short, it runs like this:
as §3

Test [14] relates to Bacillus subtilis. The test is described as follows: Antimicrobial activity against Bacillus subtilis at 100 ug/ml by agar plate diffusion technique. As to conditions: read-out: IZ. The method in brief:
as §3

Test [15] has as its system Staphylococcus aureus. Description: Antimicrobial activity against Staphylococcus aureus at 25 ug/ml by agar plate diffusion technique. The note with it: read-out: IZ. The method in brief:
as §3

The subject of test [16] is Staphylococcus aureus. The test is described as follows: Antimicrobial activity against Staphylococcus aureus at 50 ug/ml by agar plate diffusion technique. The note with it: read-out: IZ. In short, it runs like this: as §3
The test system of test [17] is Staphylococcus aureus. The test is described as follows: Antimicrobial activity against Staphylococcus aureus at 100 ug/ml by agar plate diffusion technique. As to conditions: read-out: IZ. In short, it runs like this: as §3
Test [18] concerns Candida albicans. The test is described as follows: Antimicrobial activity against Candida albicans at 25 ug/ml by paper disc method. The note with it: read-out: IZ. In short, it runs like this: (§4)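 Paper disc method against A. niger and C. albicans, with compounds at 25, 50 and 100 µg/mL. Amphotericin-B as standard.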
The subject of test [19] is Candida albicans. Description: Antimicrobial activity against Candida albicans at 50 ug/ml by paper disc method. The note with it: read-out: IZ. The method in brief: as §4
In test [20] the test system is Candida albicans. Description: Antimicrobial activity against Candida albicans at 100 ug/ml by paper disc method. The note with it: read-out: IZ. The method in brief: as §4
The test system of test [21] is Aspergillus niger. The test is described as follows: Antimicrobial activity against Aspergillus niger at 25 ug/ml by paper disc method. As to conditions: read-out: IZ. The method in brief:
as §4

In test [22] the test system is Aspergillus niger. Description: Antimicrobial activity against Aspergillus niger at 50 ug/ml by paper disc method. The note with it: read-out: IZ. In short, it runs like this: as §4
The test system of test [23] is Aspergillus niger. Description: Antimicrobial activity against Aspergillus niger at 100 ug/ml by paper disc method. The note with it: read-out: IZ. The method in brief: as §4
In test [24] the test system is Pseudomonas aeruginosa. The test is described as follows: Antimicrobial activity against Pseudomonas aeruginosa at 25 ug/ml by agar plate diffusion technique. As to conditions: read-out: IZ. In short, it runs like this:
as §3

The subject of test [25] is Pseudomonas aeruginosa. Description: Antimicrobial activity against Pseudomonas aeruginosa at 50 ug/ml by agar plate diffusion technique. As to conditions: read-out: IZ. In short, it runs like this:
as §3

In test [26] the test system is Pseudomonas aeruginosa. The test is described as follows: Antimicrobial activity against Pseudomonas aeruginosa at 100 ug/ml by agar plate diffusion technique. As to conditions: read-out: IZ. The method in brief: as §3

On to `Cn1c(NN)nc(-c2ccco2)c(C#N)c1=O`, for which the IC50 came out at 65 µg/mL (≈ 281 µM) in test [1], 58 µg/mL (≈ 251 µM) in [2], 78 µg/mL (≈ 337 µM) in test [3] and 64 µg/mL (≈ 277 µM) in test [4]. Also, the inhibition in test [5] came to 36.6%. Moreover, the Time in the test with Metaphire posthuma [6] was 43.73 min; with Metaphire posthuma [7], 40.73 min; with Metaphire posthuma [8], 37.52 min; with Metaphire posthuma [9] it was 61.58 min; in the test on Metaphire posthuma [10], 57.48 min; with Metaphire posthuma [11] it was 50.98 min. In addition, the zone of inhibition at 25 µg/mL in the test on Bacillus subtilis [12] amounted to 10.8 mm; in the test on Staphylococcus aureus [15], 8.02 mm; in the test with Candida albicans [18], 8.26 mm; in the test with Aspergillus niger [21], 9.82 mm. Further, the zone of inhibition at 50 µg/mL worked out at 13.3 mm in the test on Bacillus subtilis [13], 10.5 mm with Staphylococcus aureus [16], 10.2 mm with Candida albicans [19] and 10.1 mm in the test on Aspergillus niger [22]. The zone of inhibition at 100 µg/mL in the test on Bacillus subtilis [14] turned out to be 14.2 mm; in the test on Staphylococcus aureus [17], 12.2 mm; in the test on Candida albicans [20], 16 mm; in the test with Aspergillus niger [23], 17.6 mm.
Turning to `Cn1c(NN)nc(-c2cccs2)c(C#N)c1=O`, the concentration for half-maximal inhibition (IC50) amounted to 63 µg/mL (≈ 255 µM) in test [1], 53 µg/mL (≈ 214 µM) in test [2], 68 µg/mL (≈ 275 µM) in [3] and 61 µg/mL (≈ 247 µM) in test [4]. For the same compound, the inhibition in test [5] turned out to be 36.4%. In addition, the Time with Metaphire posthuma [6] is reported as 32.35 min; in the test on Metaphire posthuma [7] it was 29.13 min; in the test with Metaphire posthuma [8] it was 26.13 min; in the test with Metaphire posthuma [9] it was 58.24 min; in the test on Metaphire posthuma [10], 44.42 min; in the test with Metaphire posthuma [11], 40.3 min. For the same compound, the zone of inhibition at 25 µg/mL in the test with Bacillus subtilis [12] worked out at 9.27 mm; in the test on Staphylococcus aureus [15], 9.12 mm; in the test with Candida albicans [18], 10.7 mm; in the test with Aspergillus niger [21], 10.2 mm. The zone of inhibition at 50 µg/mL with Bacillus subtilis [13] was found to be 10.1 mm; with Staphylococcus aureus [16], 10.6 mm; with Candida albicans [19], 13.8 mm; in the test on Aspergillus niger [22], 12.8 mm. The zone of inhibition at 100 µg/mL with Bacillus subtilis [14] was found to be 15.4 mm; in the test on Staphylococcus aureus [17], 13.4 mm; with Candida albicans [20], 15.9 mm; in the test on Aspergillus niger [23], 15.9 mm.
As to `CSc1nc(-c2ccc(N(C)C)cc2)c(C#N)c(=O)n1C`, the IC50 in test [1] was found to be 93 µg/mL (≈ 310 µM); in test [2] it was 84 µg/mL (≈ 280 µM); in test [3], 98 µg/mL (≈ 326 µM); in [4], 78 µg/mL (≈ 260 µM). Besides, the inhibition in test [5] was determined as 19.3%. Further, the Time was determined as 35.25 min with Metaphire posthuma [6]; 44.52 min in the test with Metaphire posthuma [7]; 40.22 min with Metaphire posthuma [8]; 47.57 min with Metaphire posthuma [9]; 55.59 min in the test on Metaphire posthuma [10]; 54.1 min with Metaphire posthuma [11]. For the same compound, the zone of inhibition at 25 µg/mL with Pseudomonas aeruginosa [24] was 6.06 mm; in the test with Bacillus subtilis [12] it was 10.3 mm; with Staphylococcus aureus [15], 6.38 mm; with Candida albicans [18], 11.8 mm; in the test with Aspergillus niger [21] it was 11.1 mm. The zone of inhibition at 50 µg/mL in the test on Pseudomonas aeruginosa [25] worked out at 8.52 mm; in the test with Bacillus subtilis [13] it was 13.9 mm; with Staphylococcus aureus [16], 8.25 mm; with Candida albicans [19], 14.4 mm; with Aspergillus niger [22], 14.5 mm. Further, the zone of inhibition at 100 µg/mL with Pseudomonas aeruginosa [26] was 10.6 mm; in the test on Bacillus subtilis [14], 20.3 mm; in the test with Staphylococcus aureus [17] it was 9.38 mm; in the test on Candida albicans [20] it was 17.9 mm; in the test on Aspergillus niger [23], 19.7 mm.

A word on the IC50: it is the concentration at which inhibition is half-maximal. Usually inhibition stands for the percentage by which the read-out fell short of the control.
